In brackets after ≈: the same amount, converted by molar mass. Activity calls are given as the source filed them. The calls are words filed in the database; no cut-off is given here.
Tests used:
MCF7 = test: Cytotoxicity against human MCF7 cells after 3 days by SRB assay; format: functional; details: MCF7, 72 h, read-out: ED50 (the source's name)
Method in brief: (§1)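 Tumour lines kept in RPMI-1640 with 25 mM HEPES, 0.25% sodium bicarbonate, 10% FBS and 100 µg/mL kanamycin. Freshly trypsinized cells were seeded at 1500-7500 per well with compound from DMSO-diluted stock. After 3 days, attached cells were fixed with cold 50% TCA, stained with 0.4% SRB, and the bound dye was solubilized and read at 562 nm. ED50 is the concentration giving 50% growth reduction.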

PC-3 = test: Cytotoxicity against human PC3 cells after 3 days by SRB assay; format: functional; details: PC-3, 72 h, read-out: ED50 (the source's name); method in brief: as §1
[1] = Cytotoxicity against human U87MG cells after 3 days by SRB assay; format: functional, U-87MG ATCC; details: U-87 MG, 72 h, read-out: ED50 (the source's name)
Method in brief: (§2)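 Freshly trypsinized cells from T-25 stock cultures were seeded at 1500-7500 cells/well with compound added from DMSO-diluted stock. The medium was RPMI-1640 with 25 mM HEPES, 0.25% sodium bicarbonate, 10% FBS and 100 µg/mL kanamycin. After 3 days, attached cells were fixed with cold 50% TCA, stained with 0.4% SRB, and the bound dye solubilized and read at 562 nm. ED50 is the concentration giving 50% growth reduction.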

1A9/ptx-10 [2] = test: Cytotoxicity against human 1A9/PTX10 cells after 6 days by SRB assay; format: functional; details: 1A9/ptx-10, 144 h, read-out: ED50 (the source's name)
Method in brief: (§3)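 Cells were grown in RPMI-1640 supplemented with 25 mM HEPES, 0.25% sodium bicarbonate, 10% FBS and 100 µg/mL kanamycin. Freshly trypsinized cells were plated at 1500-7500 per well with compound from DMSO-diluted stock over a 6-day assay period. Cells were fixed with cold 50% TCA and stained with 0.4% SRB, and the solubilized dye was read at 562 nm. ED50 is the concentration reducing growth by 50%.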

HCT-8 [3] = test: Cytotoxicity against human HCT8 cells after 3 days by SRB assay; format: functional; details: HCT-8, 72 h, read-out: ED50 (the source's name); method in brief: as §1
A549 = test: Cytotoxicity against human A549 cells after 3 days by SRB assay; format: functional; details: A549, 72 h, read-out: ED50 (the source's name); method in brief: as §1
[4] = Cytotoxicity against human KBVIN cells after 3 days by SRB assay; format: functional; details: 72 h, read-out: ED50 (the source's name); method in brief: as §2
1A9 [5] = test: Cytotoxicity against human 1A9 cells after 3 days by SRB assay; format: functional; details: 1A9, 72 h, read-out: ED50 (the source's name); method in brief: as §1
KB = test: Cytotoxicity against human KB cells after 3 days by SRB assay; format: functional; details: 72 h, read-out: ED50 (the source's name); method in brief: as §1
1A9 [6] = test: Cytotoxicity against human 1A9 cells after 6 days by SRB assay; format: functional; details: 1A9, 144 h, read-out: ED50 (the source's name); method in brief: as §3
1A9/ptx-10 [7] = test: Cytotoxicity against human 1A9/PTX10 cells after 3 days by SRB assay; format: functional; details: 1A9/ptx-10, 72 h, read-out: ED50 (the source's name); method in brief: as §1
KBVIN = test: Cytotoxicity against human KBVIN cells at 20 ug/ml after 3 days by SRB assay; format: functional, cell-based
U-87MG ATCC = test: Cytotoxicity against human U87MG cells at 20 ug/ml after 3 days by SRB assay; format: functional, cell-based
HCT-8 [8] = test: Cytotoxicity against human HCT8 cells at 20 ug/ml after 3 days by SRB assay; format: functional, cell-based
1A9 [9] = test: Cytotoxicity against human 1A9 cells at 20 ug/ml after 6 days by SRB assay; format: functional, cell-based

SMILES | EC50 (MCF7) | EC50 (PC-3) | EC50 [1] | EC50 (1A9/ptx-10 [2]) | EC50 (HCT-8 [3]) | EC50 (A549) | EC50 [4] | EC50 (1A9 [5]) | EC50 (KB) | EC50 (1A9 [6]) | EC50 (1A9/ptx-10 [7]) | Activity (KBVIN) | Activity (U-87MG ATCC) | Activity (HCT-8 [8]) | Activity (1A9 [9])
COC(=O)[C@]1(C)CC[C@]2(C)CC[C@]3(C)C4=CC(=O)c5c(cc(O)c(O)c5C)[C@]4(C)CC[C@@]3(C)[C@@H]2C1 | 12.8 µg/mL (≈ 26.6 µM) | > 20 µg/mL | > 20 µg/mL | 7.1 µg/mL (≈ 14.8 µM) | 14.1 µg/mL (≈ 29.3 µM) | 16.4 µg/mL (≈ 34.1 µM) | 16.6 µg/mL (≈ 34.5 µM) | 11.7 µg/mL (≈ 24.3 µM) | 14.5 µg/mL (≈ 30.2 µM) | 10.7 µg/mL (≈ 22.3 µM) | 12.4 µg/mL (≈ 25.8 µM) | – | – | – | –
CC1(C)CC[C@]2(C)CC[C@]3(C)C(=CC[C@@H]4[C@@]5(C)CC[C@H](O)C(C)(C)C5C(=O)C[C@]43C)[C@H]2C1 (some centres undefined) | 14.6 µg/mL (≈ 33.1 µM) | 15.1 µg/mL (≈ 34.3 µM) | 6.7 µg/mL (≈ 15.2 µM) | 11.2 µg/mL (≈ 25.4 µM) | 13.7 µg/mL (≈ 31.1 µM) | 13.3 µg/mL (≈ 30.2 µM) | 14.7 µg/mL (≈ 33.4 µM) | 11.4 µg/mL (≈ 25.9 µM) | 13 µg/mL (≈ 29.5 µM) | 11.3 µg/mL (≈ 25.6 µM) | 11 µg/mL (≈ 25 µM) | – | – | – | –
CC[C@H](CC[C@@H](C)[C@H]1CC[C@H]2[C@@H]3CC=C4C[C@@H](O)CC[C@]4(C)[C@H]3CC[C@]12C)C(C)C [BETA-SITOSTEROL] | > 20 µg/mL | > 20 µg/mL | > 20 µg/mL | 9.5 µg/mL (≈ 22.9 µM) | > 20 µg/mL | > 20 µg/mL | > 20 µg/mL | 16.8 µg/mL (≈ 40.5 µM) | > 20 µg/mL | 10.6 µg/mL (≈ 25.6 µM) | 20 µg/mL (≈ 48.2 µM) | – | – | – | –
CC1=C(O)C(=O)C=C2C1=CC=C1[C@@]2(C)CC[C@@]2(C)[C@@H]3C[C@](C)(C(=O)O)CC[C@]3(C)CC[C@]12C [CELASTROL] | 0.21 µg/mL (≈ 0.466 µM) | 0.27 µg/mL (≈ 0.599 µM) | 0.22 µg/mL (≈ 0.488 µM) | 0.11 µg/mL (≈ 0.244 µM) | 0.23 µg/mL (≈ 0.51 µM) | 0.25 µg/mL (≈ 0.555 µM) | 0.34 µg/mL (≈ 0.755 µM) | 0.091 µg/mL (≈ 0.202 µM) | 0.2 µg/mL (≈ 0.444 µM) | 0.11 µg/mL (≈ 0.244 µM) | 0.1 µg/mL (≈ 0.222 µM) | – | – | – | –
CC(=O)O[C@H]1C(=O)[C@@]2(C)[C@H]([C@H](OC(=O)c3ccccc3)[C@]3(O)C[C@H](OC(=O)[C@H](O)[C@@H](NC(=O)c4ccccc4)c4ccccc4)C(C)=C1C3(C)C)[C@]1(OC(C)=O)CO[C@@H]1C[C@@H]2O [PACLITAXEL] | – | – | – | – | 0.011 µg/mL (≈ 0.0129 µM) | 0.005 µg/mL (≈ 0.00586 µM) | – | 0.002 µg/mL (≈ 0.00234 µM) | 0.001 µg/mL (≈ 0.00117 µM) | 0.041 µg/mL (≈ 0.048 µM) | – | – | – | – | –
COC(=O)[C@]1(C)CC[C@]2(C)CC[C@]3(C)C4=CC=C5C(=CC(=O)C(O)=C5C)[C@]4(C)CC[C@@]3(C)[C@@H]2C1 [PRISTIMERIN] | 0.14 µg/mL (≈ 0.301 µM) | 0.23 µg/mL (≈ 0.495 µM) | 0.17 µg/mL (≈ 0.366 µM) | 0.076 µg/mL (≈ 0.164 µM) | 0.15 µg/mL (≈ 0.323 µM) | 0.31 µg/mL (≈ 0.667 µM) | 0.29 µg/mL (≈ 0.624 µM) | 0.1 µg/mL (≈ 0.215 µM) | 0.1 µg/mL (≈ 0.215 µM) | 0.11 µg/mL (≈ 0.237 µM) | 0.11 µg/mL (≈ 0.237 µM) | – | – | – | –
CC(=O)O[C@H]1[C@@H]2[C@@H](OC(=O)c3ccc(=O)n(C)c3)[C@@]3(OC2(C)C)[C@@](C)([C@@H](OC(C)=O)CC[C@]3(C)O)[C@H]1OC(=O)c1ccccc1 [REISSANTIN A] | > 20 µg/mL | > 20 µg/mL | – | > 20 µg/mL | > 20 µg/mL | > 20 µg/mL | – | > 20 µg/mL | > 20 µg/mL | > 20 µg/mL | > 20 µg/mL | inactive | inactive | – | –
CC(=O)O[C@H]1[C@@H]2[C@@H](OC(=O)c3ccc(=O)n(C)c3)[C@@]3(OC2(C)C)[C@](C)([C@H]1OC(=O)c1ccccc1)[C@@H](OC(C)=O)[C@@H](OC(=O)c1ccccc1)C[C@]3(C)O [REISSANTIN B] | > 20 µg/mL | > 20 µg/mL | > 20 µg/mL | 15.3 µg/mL (≈ 20.5 µM) | > 20 µg/mL | 15.3 µg/mL (≈ 20.5 µM) | 17.1 µg/mL (≈ 22.9 µM) | 17.1 µg/mL (≈ 22.9 µM) | 11.7 µg/mL (≈ 15.7 µM) | 13.7 µg/mL (≈ 18.4 µM) | > 20 µg/mL | – | – | – | –
CC(=O)O[C@H]1CC[C@](C)(O)[C@]23OC(C)(C)[C@H]([C@H](O)[C@H](OC(=O)c4ccccc4)[C@]12C)[C@H]3O [REISSANTIN D] | 16.2 µg/mL (≈ 36.1 µM) | > 20 µg/mL | – | > 20 µg/mL | – | > 20 µg/mL | – | > 20 µg/mL | > 20 µg/mL | > 20 µg/mL | > 20 µg/mL | inactive | inactive | inactive | –
CC(=O)O[C@H]1[C@@H]2[C@@H](O)[C@@]3(OC2(C)C)[C@@](C)([C@@H](OC(C)=O)CC[C@]3(C)O)[C@H]1OC(=O)c1ccccc1 [REISSANTIN E] | > 20 µg/mL | > 20 µg/mL | – | > 20 µg/mL | > 20 µg/mL | > 20 µg/mL | 16.5 µg/mL (≈ 33.6 µM) | > 20 µg/mL | 14.4 µg/mL (≈ 29.4 µM) | – | > 20 µg/mL | – | inactive | – | inactive

— ChEMBL document CHEMBL1147243, “Antitumor agents. 228. five new agarofurans, Reissantins A-E, and cytotoxic principles from Reissantia buchananii” (2003)
